Measured values as given in ChEMBL document CHEMBL1153546, “Pharmacokinetics of telbivudine in subjects with various degrees of renal impairment” (Antimicrob Agents Chemother, 2007).

Legend:
[1] = system: HepG2; assay: Cmax for Telbivudine triphosphate in HepG2 cells after 10 uM Telbivudine treatment; type: ADME, cell-based; settings: human, hepg2, 10 µM; read-out: Cmax_triphosphate
[2] = AUC (0 to t) in patient with mild renal impairment at 600 mg, po administered as single dose; type: ADME, organism-based; settings: human, plasma
Method in brief: (§1)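 Single oral telbivudine dose. Heparinized blood was drawn predose and up to 48 h postdose, with extra paired dialyzer samples for predialysis dosing. Plasma was stored at –20°C and assayed by validated HPLC-MS/MS (LLOQ 10 ng/ml, range 10–5,000 ng/ml). Noncompartmental analysis: AUC0-t by linear trapezoidal rule to last measurable concentration; AUC0-∞ = AUC0-t + Ct/kel.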

[3] = Cmax in patient with severe renal impairment at 200 mg, po administered as single dose; type: ADME, organism-based; set-up: dose 200 mg, route oral; settings: human, in vivo
Method in brief: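 Plasma telbivudine after one oral dose, sampled predose through 48 h and quantified by validated LC-MS/MS (LLOQ 10 ng/ml, transition 243.0→127.1 m/z). Cmax was read directly from the observed concentration-time data.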

[4] = Oral bioavailability in human with normal renal function; type: ADME, organism-based; settings: in vivo
[5] = system: Homo sapiens; assay: Plasma clearance in human with normal renal function at 600 mg, po administered as single dose; type: ADME, organism-based; settings: in vivo
Method in brief: (§2)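 Apparent total oral plasma clearance (CL/F) = dose/AUC0-∞. AUC was obtained noncompartmentally from plasma LC-MS/MS concentrations sampled up to 48 h after a single oral dose.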

[6] = AUC (0 to t) in patient with moderate renal impairment at 400 mg, po administered as single dose; type: ADME, organism-based; settings: human, plasma; method in brief: as §1
[7] = Plasma clearance in patient with severe renal impairment at 200 mg, po administered as single dose; type: ADME, organism-based; settings: human; method in brief: as §2
[8] = system: Hepatitis B virus; assay: Antiviral activity against HBV in HBeAg-positive patient with chronic viral infection assessed as log reduction of serum viral DNA copies/ml at 60 mg/day after 4 weeks; type: functional
[9] = Initial decline half life in patient with severe renal impairment at 200 mg, po administered as single dose; type: ADME, organism-based; settings: human, in vivo, read-out: alphat1/2 (converted)
Method in brief: (§3)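 Half-lives came from noncompartmental analysis of plasma LC-MS/MS concentrations over 48 h after a single oral dose. Terminal and initial-decline t1/2 were calculated as 0.693/k, with each rate constant derived by stripping and linear regression.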

[10] = Tmax in human with normal renal function at 600 mg, po administered as single dose; type: ADME, organism-based; settings: in vivo
Method in brief: (§4)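 Single oral dose. Plasma was frozen at –20°C. Assay by validated HPLC-MS/MS (LLOQ 10 ng/ml, calibration 10–5,000 ng/ml, m/z 243.0→127.1). Tmax was read directly from the concentration-time data, with noncompartmental analysis.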

[11] = Elimination half life in patient with severe renal impairment at 200 mg, po administered as single dose; type: ADME, organism-based; settings: human, in vivo, read-out: beta t1/2 (converted); method in brief: as §3
[12] = AUC (0 to t) in patient with end-stage renal disease at 200 mg, po disease as two single doses 2 hrs before dialysis separated by 1 week washout period; type: ADME, organism-based; settings: human, plasma; method in brief: as §1
[13] = AUC (0 to t) in patient with severe renal impairment at 200 mg, po administered as single dose; type: ADME, organism-based; settings: human, plasma; method in brief: as §1
[14] = Tmax in patient with severe renal impairment at 200 mg, po administered as single dose; type: ADME, organism-based; settings: human, in vivo; method in brief: as §4
[15] = Elimination half life in patient with moderate renal impairment at 400 mg, po administered as single dose; type: ADME, organism-based; settings: human, in vivo, read-out: beta t1/2 (converted); method in brief: as §3
[16] = Elimination half life in patient with mild renal impairment at 600 mg, po administered as single dose; type: ADME, organism-based; settings: human, in vivo, read-out: beta t1/2 (converted); method in brief: as §3
[17] = Initial decline half life in human with normal renal function at 600 mg, po administered as single dose; type: ADME, organism-based; settings: in vivo, read-out: alphat1/2 (converted); method in brief: as §3
[18] = Renal clearance in patient with mild renal impairment at 600 mg, po administered as single dose; type: ADME, organism-based, Kidney; settings: human, in vivo, read-out: CL_renal (converted)
Method in brief: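 Renal clearance = Au0-t/AUC0-t, where Au0-t is the cumulative unchanged drug in urine collected over 0–48 h. Plasma and urine were assayed by validated HPLC-MS/MS after a single oral dose.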

[19] = Tmax in patient with moderate renal impairment at 400 mg, po administered as single dose; type: ADME, organism-based; settings: human, in vivo; method in brief: as §4
[20] = AUC (0 to infinity) in patient with moderate renal impairment at 400 mg, po administered as single dose; type: ADME, organism-based; set-up: dose 400 mg, time infinity, route oral; settings: human, plasma; method in brief: as §1
[21] = AUC (0 to t) in patient with end-stage renal disease at 200 mg, po administered as two single doses within 2 hrs of after completion of dialysis separated by 1 week washout period; type: ADME, organism-based; settings: human, plasma; method in brief: as §1
[22] = Elimination half life in human with normal renal function at 600 mg, po administered as single dose; type: ADME, organism-based; settings: in vivo, read-out: beta t1/2 (converted); method in brief: as §3
[23] = Plasma clearance in patient with mild renal impairment at 600 mg, po administered as single dose; type: ADME, organism-based; settings: human; method in brief: as §2
[24] = Plasma clearance in patient with end-stage renal disease at 200 mg, po administered as two single doses within 2 hrs of after completion of dialysis separated by 1 week washout period; type: ADME, organism-based; settings: human; method in brief: as §2
[25] = AUC (0 to infinity) in patient with end-stage renal disease at 200 mg, po administered as two single doses within 2 hrs of after completion of dialysis separated by 1 week washout period; type: ADME, organism-based; set-up: dose 200 mg, time infinity, route oral; settings: human, plasma; method in brief: as §1
[26] = Elimination half life in patient with end-stage renal disease at 200 mg, po administered as two single doses 2 hrs before dialysis separated by 1 week washout period; type: ADME, organism-based; settings: human, in vivo, read-out: beta t1/2 (converted); method in brief: as §3
[27] = Mean cumulative urine excretion level in patient with mild renal impairment at 600 mg, po administered as single dose; type: ADME, organism-based; settings: human, read-out: Activity
Method in brief: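 Urine collected at –2 to 0 h predose and at 0–4, 4–8, 8–12, 12–24 and 24–48 h after a single oral dose. Unchanged telbivudine measured by validated HPLC-MS/MS (LLOQ 30 ng/ml, calibration 30–5,000 ng/ml), and amounts were summed cumulatively.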

[28] = AUC (0 to t) in human with normal renal function at 600 mg, po administered as single dose; type: ADME, organism-based; settings: plasma; method in brief: as §1

Compound: Cc1cn([C@@H]2C[C@@H](O)[C@H](CO)O2)c(=O)[nH]c1=O [TELBIVUDINE]
- Cmax [1]: 30 µM
- AUC(0-t) [2]: 29200 ng·h/mL
- Cmax [3]: 1600 ng/mL
- bioavailability [4]: 52%
- CL [5]: 7.6 L/h
- AUC(0-t) [6]: 30100 ng·h/mL
- CL/F [7]: 118 mL/min
- Activity [8]: 3.6 mL⁻¹
- half-life [9]: 4.5 h
- Tmax [10]: 4 h
- half-life [11]: 32.9 h
- AUC(0-t) [12]: 26500 ng·h/mL
- AUC(0-t) [13]: 25300 ng·h/mL
- Tmax [14]: 4 h
- half-life [15]: 31.2 h
- half-life [16]: 26.7 h
- half-life [17]: 2.32 h
- CL renal [18]: 83.3 mL/min
- Tmax [19]: 4 h
- AUC(0-inf) [20]: 36000 ng·h/mL
- AUC(0-t) [21]: 41800 ng·h/mL
- half-life [22]: 20.5 h
- CL/F [23]: 345 mL/min
- CL/F [24]: 60 mL/min
- AUC(0-inf) [25]: 67400 ng·h/mL
- half-life [26]: 35.2 h
- dose excreted [27]: 23.6%
- AUC(0-t) [28]: 26500 ng·h/mL
